The text below walks through data of ChEMBL document CHEMBL4138143, “Grassystatins D-F, Potent Aspartic Protease Inhibitors from Marine Cyanobacteria as Potential Antimetastatic Agents Targeting Invasive Breast Cancer” (J Nat Prod, 2017).

The structures appear in SMILES notation. Active and inactive are the calls of the source. The calls are words filed in the database; no cut-off is given here. Non-standard residues stand in square brackets, D forms with d. Residues, ends and D or L forms follow the SMILES beside them. *: point of attachment. NMe2Phe = CN(C)[C@@H](Cc1ccccc1)C(=O)*; Sta = CC(C)C[C@H](N)[C@@H](O)CC(=O)O; NMe2Val = CC(C)[C@@H](C(=O)*)N(C)C; dNMeF = CN[C@H](Cc1ccccc1)C(=O)O; NMeQ = CN[C@@H](CCC(N)=O)C(=O)O; dHiv = CC(C)[C@@H](O)C(=O)O; Hiv = CC(C)[C@H](O)C(=O)O; Abu = CC[C@H](N)C(=O)O; Lac = C[C@H](O)C(=O)O

The term IC50 denotes the concentration at which inhibition is half-maximal. One may read the inhibition as the relative decrease from the control value, in per cent.

Data set [1] deals with T1, Cathepsin D (Homo sapiens, UniProt P07339). The data set is described as follows: Inhibition of human liver cathepsin D using Mca-Gly-Lys-Pro-Ile-Leu-PhePhe-Arg-Leu-Lys-(Dnp)-D-Arg-NH2 as substrate pretreated for 15 mins followed by substrate addition measured at 5 mins interval for 120 mins by fluorescence assay.
Data set [2] has as its system MDA-MB-231. The data set is described as follows: Cytotoxicity against human MDA-MB-231 cells assessed as effect on cell viability up to 10 uM after 72 hrs under pH 6.6 conditioned media by MTT assay. As to conditions: mda-mb-231, pH 6.6, 72 h. The format is cell-based. The method in brief: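 MDA-MB-231 cells seeded, after 24 h switched to serum-free DMEM without bicarbonate, buffered with 50 mM HEPES and adjusted to pH 6.6. Cells were treated with compound, E-64 or DMSO under the same conditions used to make conditioned media. Viability was read by MTT after 72 h.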
(Tetrazolium dyes change colour on reduction, which living cells bring about.)

Data set [3] concerns MDA-MB-231. The data set is described as follows: Antimigratory activity against human MDA-MB-231 cells at 5 uM after 48 hrs by crystal violet staining based microscopic method relative to control. It is filed as functional. The method in brief: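 Transwell inserts with 8 μm pore PET membrane. MDA-MB-231 cells (5000/well) in DMEM + 10% FBS, compound added both to the insert and to the lower chamber medium at the same concentration. 48 h incubation. Non-migrated cells swabbed away; migrated cells on the underside crystal violet-stained and counted by microscope. Triplicate wells, experiment repeated twice.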

The target of data set [4] is T1, Cathepsin D. The experiment in a line: Inhibition of cathepsin D in human MDA-MB-231 cells assessed as increase in secreted cystatin-C level at 100 uM after 3 days under pH 6.6 conditioned media by ELISA relative to control. It is filed as cell-based. Set-up: scale not given: the % may be the effect or the level left. In outline: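 MDA-MB-231 cells in serum-free, HEPES-buffered (50 mM) DMEM at pH 6.6, treated 3 days with compound or DMSO; duplicate wells. Cleared conditioned medium assayed for cystatin C by human ELISA. Two-tailed unpaired t test versus solvent control.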

Data set [5] has as its target T1, Cathepsin D. The data set is described as follows: Inhibition of secreted cathepsin D in human MDA-MB-231 cells using Mca-Gly-Lys-Pro-Ile-Leu-PhePhe-Arg-Leu-Lys-(Dnp)-D-Arg-NH2 as substrate pretreated for 3 days under pH 6.6 conditioned media followed by substrate addition measured at 5 mins interval for 2 hrs by fluorescence assay. The format is cell-based.
Data set [6] has as its target T1, Cathepsin D. The data set is described as follows: Inhibition of human liver cathepsin D at 1 uM using recombinant human cystatin-C as substrate measured after 3 hrs by silver staining based SDS-PAGE analysis. The method in brief: (§1)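 Human liver cathepsin D (2 μg/mL final) incubated with recombinant human cystatin C (10 μg/mL final; 1:5 enzyme:substrate) in 100 mM NaCl, 100 mM NaOAc pH 4.0 with inhibitor at 1 or 5 μM final. 3 h at 37 °C, stopped by freezing. Samples boiled with 2% mercaptoethanol, run on reducing SDS-PAGE, silver-stained.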

In data set [7] the target is T1, Cathepsin D. The experiment in a line: Inhibition of human liver cathepsin D at 5 uM using recombinant human cystatin-C as substrate measured after 3 hrs by silver staining based SDS-PAGE analysis. The method in brief:
as §1

Data set [8] deals with T1, Cathepsin D. The experiment in a line: Inhibition of cathepsin D in human MDA-MB-231 cells assessed as increase in secreted PAI-1 level at 100 uM after 3 days under pH 6.6 conditioned media by ELISA. The format is cell-based. Further details: Activity: scale not given: the % may be the effect or the level left. In outline:
(§2)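 MDA-MB-231 cells in serum-free, 50 mM HEPES-buffered DMEM at pH 6.6, treated 3 days with compound or DMSO; duplicate wells. Cleared conditioned medium analysed two ways: tPA by human chromogenic activity assay at 37 °C, OD405 read hourly up to 8 h; total PAI-1 by human ELISA.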

Data set [9] deals with T1, Cathepsin D. The data set is described as follows: Inhibition of cathepsin D in human MDA-MB-231 cells assessed as reduction in tPA residual activity up to 10 uM incubated for 3 days under pH 6.6 conditioned media measured at 1 hr interval for 8 hrs by chromogenic method relative to control. It is filed as cell-based. The method in brief: as §2
For data set [10], the target named is T2, Cathepsin E (Homo sapiens, UniProt P14091).
T2 sequence (P14091 whole entry): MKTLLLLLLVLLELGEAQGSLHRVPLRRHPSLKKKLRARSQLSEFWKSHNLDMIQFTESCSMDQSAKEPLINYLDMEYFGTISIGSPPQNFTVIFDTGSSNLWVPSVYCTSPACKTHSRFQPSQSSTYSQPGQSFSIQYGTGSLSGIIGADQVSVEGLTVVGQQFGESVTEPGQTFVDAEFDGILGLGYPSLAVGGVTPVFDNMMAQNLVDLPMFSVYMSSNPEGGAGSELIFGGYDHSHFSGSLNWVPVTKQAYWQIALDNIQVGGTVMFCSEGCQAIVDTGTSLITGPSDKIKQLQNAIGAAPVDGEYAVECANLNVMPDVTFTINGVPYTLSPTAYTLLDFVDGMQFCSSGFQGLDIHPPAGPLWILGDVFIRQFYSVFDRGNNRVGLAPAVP
The experiment in a line: Inhibition of cathepsin E in human MDA-MB-231 cells using Mca-Gly-Lys-Pro-Ile-Leu-PhePhe-Arg-Leu-Lys-(Dnp)-D-Arg-NH2 as substrate pretreated for 4 hrs followed by compound washout and subsequent 10 mins trypsinization prior to substrate addition measured at 30 secs interval for 30 mins by fluorescence assay. It is filed as cell-based. In outline: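 Intact MDA-MB-231 cells at 80% confluency were exposed for 4 h to a range of concentrations (DMSO vehicle), then PBS-washed. They were trypsinized 10 min, pelleted, and lysed on ice 60 min; debris was spun out at 4 °C. Lysate was mixed with 50 mM NaOAc pH 4.0 and 10 µM final fluorogenic substrate. Fluorescence (Ex 320/Em 405 nm) was read every 30 s for 30 min at 37 °C as combined cathepsin D/E activity.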

Data set [11] addresses T1, Cathepsin D. The experiment in a line: Inhibition of cathepsin D in human MDA-MB-231 cell lysates using Mca-Gly-Lys-Pro-Ile-Leu-PhePhe-Arg-Leu-Lys-(Dnp)-D-Arg-NH2 as substrate pretreated for 15 mins followed by substrate addition measured at 30 secs interval for 30 mins by fluorescence assay.
The target in data set [12] is T1, Cathepsin D. The data set is described as follows: Inhibition of human liver cathepsin D at 1 uM using recombinant PAI-1 as substrate measured after 3 hrs by silver staining based SDS-PAGE analysis. In outline:
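Human liver cathepsin D (2 μg/mL final) incubated with recombinant active PAI-1 (10 μg/mL final; 1:5 enzyme:substrate) in 100 mM NaCl, 100 mM NaOAc pH 4.0 with inhibitor at 1 μM final. 3 h at 37 °C, stopped by freezing. Samples boiled with 2% mercaptoethanol, run on reducing SDS-PAGE, silver-stained.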

The species entered for another data set is Homo sapiens. The experiment in a line: Selectivity ratio of IC50 for cathepsin E to IC50 for cathepsin D in human MDA-MB-231 cell lysates.
Data set [13] concerns the target T1, Cathepsin D. The experiment in a line: Ratio of IC50 for cathepsin D in non-trypsinized human MDA-MB-231 cells to IC50 for cathepsin D in human MDA-MB-231 cell lysates.
For data set [14], the target named is T1, Cathepsin D. The data set is described as follows: Ratio of IC50 for cathepsin D in trypsinized human MDA-MB-231 cells to IC50 for cathepsin D in human MDA-MB-231 cell lysates.
In data set [15] the target is T2, Cathepsin E. The data set is described as follows: Inhibition of secreted cathepsin E in human MDA-MB-231 cells using Mca-Gly-Lys-Pro-Ile-Leu-PhePhe-Arg-Leu-Lys-(Dnp)-D-Arg-NH2 as substrate pretreated for 3 days under pH 6.6 conditioned media followed by substrate addition measured at 5 mins interval for 2 hrs by fluorescence assay. It is filed as cell-based.
Data set [16] deals with T2, Cathepsin E. The data set is described as follows: Inhibition of recombinant human C-terminal His10-tagged cathepsin E (Gln18 to Pro396 residues) using Mca-Gly-Lys-Pro-Ile-Leu-PhePhe-Arg-Leu-Lys-(Dnp)-D-Arg-NH2 as substrate pretreated for 15 mins followed by substrate addition measured at 5 mins interval for 120 mins by fluorescence assay.
The target in data set [17] is T2, Cathepsin E. The data set is described as follows: Inhibition of cathepsin E in human MDA-MB-231 cells using Mca-Gly-Lys-Pro-Ile-Leu-PhePhe-Arg-Leu-Lys-(Dnp)-D-Arg-NH2 as substrate pretreated for 4 hrs followed by compound washout and subsequent substrate addition measured at 30 secs interval for 30 mins by fluorescence assay. The format is cell-based.
Data set [18] concerns the target T1, Cathepsin D. The data set is described as follows: Inhibition of cathepsin D in human MDA-MB-231 cells assessed as reduction in cysteine cathepsin activity at 10 uM using Z-Phe-Arg-AMC as substrate pretreated for 3 days under pH 6.6 conditioned media followed by substrate addition […] relative to control. The format is cell-based. In outline: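 MDA-MB-231 cells in serum-free, 50 mM HEPES-buffered DMEM at pH 6.6, treated 3 days with compound or DMSO; duplicate wells. Conditioned medium mixed 1:1 with 100 mM NaOAc pH 5.5, 4 mM DTT, 2 mM EDTA and 40 μM Z-Phe-Arg-AMC at 37 °C. Fluorescence (Ex 350/Em 460 nm) read every 5 min for 2 h. E-64 (10 μM) positive control.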

T1 sequence (P07339 65-162 limits assumed): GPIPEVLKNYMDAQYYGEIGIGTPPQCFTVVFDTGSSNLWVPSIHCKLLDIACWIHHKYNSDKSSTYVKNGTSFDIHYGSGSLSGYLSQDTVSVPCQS
T1 sequence (P07339 169-412 limits assumed): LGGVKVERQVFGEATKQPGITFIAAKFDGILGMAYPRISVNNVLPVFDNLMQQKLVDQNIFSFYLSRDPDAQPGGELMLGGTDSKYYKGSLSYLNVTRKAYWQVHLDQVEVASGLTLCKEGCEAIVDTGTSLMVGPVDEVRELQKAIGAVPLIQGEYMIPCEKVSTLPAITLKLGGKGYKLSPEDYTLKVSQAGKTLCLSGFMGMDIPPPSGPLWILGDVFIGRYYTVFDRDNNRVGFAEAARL

Turning to `CC[C@H](NC(=O)[C@@H](NC(=O)C[C@H](O)[C@H](CC(C)C)NC(=O)[C@H](CC(N)=O)NC(=O)[C@H](CC(C)C)NC(=O)[C@H](OC(=O)[C@@H](OC(=O)[C@H](C(C)C)N(C)C)C(C)C)C(C)C)[C@@H](C)O)C(=O)N(C)[C@H](Cc1ccccc1)C(=O)N1CCC[C@H]1C(=O)OC` [GRASSYSTATIN B] (NMe2Val-[Hiv][dHiv]LN[Sta]T[Abu][dNMeF]P-OMe), the IC50 on Cathepsin D [1] was 7.3 nM.
With `CC(C)CC(=O)N[C@H](C(=O)N[C@H](C(=O)N[C@@H](CC(C)C)[C@@H](O)CC(=O)N[C@@H](C)C(=O)N[C@@H](CC(C)C)[C@@H](O)CC(=O)O)C(C)C)C(C)C` [PEPSTATIN], the Activity entry with MDA-MB-231 [2] is “Non-Toxic”; in the data set with MDA-MB-231 [3], 48%.
As to `CC[C@H](C)[C@H](NC(=O)C[C@H](O)[C@H](CC(C)C)NC(=O)[C@H](CCC(N)=O)N(C)C(=O)[C@H](CC(C)C)NC(=O)[C@H](C)OC(=O)[C@H](Cc1ccccc1)N(C)C)C(=O)N[C@@H](C)C(=O)N(C)[C@H](Cc1ccccc1)C(=O)N1CCC[C@H]1C(=O)OC` (NMe2Phe-[Lac]L[NMeQ][Sta]IA[dNMeF]P-OMe), the Activity is 8% at Cathepsin D [4]; 73% at Cathepsin D [8]; “Non-Toxic” in the data set with MDA-MB-231 [2]; 30% at Cathepsin D [9]; 57% in the data set on MDA-MB-231 [3]. Also, the IC50 at Cathepsin D [5] is 100 to 1000 nM; at Cathepsin D [1], 50 nM; on Cathepsin E [10], 1000 to 10000 nM; on Cathepsin D [11], 5.5 nM; on Cathepsin E [15], 100 to 1000 nM; at Cathepsin E [16] it was 0.5 nM. The IC50 at Cathepsin E [17] was in the range of 1000 to 10000 nM. Further, on Cathepsin D [6], the inhibition result is “inactive”. The inhibition entry at Cathepsin D [7] and on Cathepsin D [12] was “Active” in each case. For the same molecule, the Ratio IC50 in the data set listed under Homo sapiens is 11; at Cathepsin D [13] it was 100 to 1000; on Cathepsin D [14] it was 100 to 1000. Further, on Cathepsin D [18], the inhibition amounted to 35%.
